Assay results taken from ChEMBL document CHEMBL1681697, “Simple phosphonic inhibitors of human neutrophil elastase” (Bioorg Med Chem Lett, 2011).
Values after ≈ are worked out from the molar mass of the structure shown.

Experiments:
[1] = biological target: Chymotrypsin-like elastase family member 1 (Sus scrofa) (UniProt P00772); test: Inhibition of porcine pancreatic elastase at 5 uM after 15 mins
In short: (§1)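 Single-point screen: each enzyme incubated with inhibitor at 37 °C, then residual activity measured. Inhibition below 5% was scored as no inhibition.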

[2] = Inhibition of trypsin at 5 uM after 15 mins; in short: as §1
[3] = biological target: T1, Neutrophil elastase (Homo sapiens) (UniProt P08246); test: Inhibition of human neutrophil elastase at 5 uM after 15 mins; in short: as §1
T1 sequence (whole entry): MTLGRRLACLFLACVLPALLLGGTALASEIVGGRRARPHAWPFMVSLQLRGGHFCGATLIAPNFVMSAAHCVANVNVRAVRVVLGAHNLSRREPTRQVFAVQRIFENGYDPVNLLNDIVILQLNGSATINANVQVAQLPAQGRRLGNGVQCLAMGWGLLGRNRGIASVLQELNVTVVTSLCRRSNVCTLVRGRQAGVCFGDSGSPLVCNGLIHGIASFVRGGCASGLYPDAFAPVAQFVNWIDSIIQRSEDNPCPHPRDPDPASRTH

[4] = Ratio of dissociation of enzyme-inhibitor-substrate complex to Ki for chymotrypsin
A549 = test: Antiproliferative activity against human A549 cells assessed as growth inhibition at 100 ug/ml after 72 hrs; assay type: functional; conditions: A549, 72 h
LoVo [5] = test: Antiproliferative activity against human LoVo cells after 72 hrs; assay type: functional, cell-based
MCF7 [6] = test: Antiproliferative activity against human MCF7 cells assessed as growth inhibition at 100 ug/ml after 72 hrs; assay type: functional; conditions: MCF7, 72 h
LoVo [7] = test: Antiproliferative activity against human multidrug-resistant LoVo cells assessed as growth inhibition at 100 ug/ml after 72 hrs; assay type: functional
LoVo [8] = test: Antiproliferative activity against human LoVo cells assessed as growth inhibition at 100 ug/ml after 72 hrs; assay type: functional
MCF7 [9] = test: Antiproliferative activity against human MCF7 cells after 72 hrs; assay type: functional, cell-based; conditions: MCF7, 72 h

Chain of Chymotrypsin-like elastase family member 1 (Sus scrofa) (P00772 whole entry): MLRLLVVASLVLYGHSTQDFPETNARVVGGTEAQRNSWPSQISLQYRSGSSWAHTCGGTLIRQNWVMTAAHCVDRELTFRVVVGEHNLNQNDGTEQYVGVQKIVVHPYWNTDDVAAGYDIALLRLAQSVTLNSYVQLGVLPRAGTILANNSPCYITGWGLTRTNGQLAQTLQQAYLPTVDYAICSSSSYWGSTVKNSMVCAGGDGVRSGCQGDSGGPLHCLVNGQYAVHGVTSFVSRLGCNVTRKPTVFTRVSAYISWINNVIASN

SMILES	inhibition [1] [%]	inhibition [2] [%]	inhibition [3] [%]	further results
C[C@@H](NC(=O)OCc1ccccc1)P(=O)(Oc1ccccc1)Oc1ccccc1	< 5	< 5	–	–
CCC(NC(=O)OCc1ccccc1)P(=O)(Oc1ccc(C)c(C)c1)Oc1ccc(C)c(C)c1 (centres undefined)	< 5	–	< 5	–
CC(C)[C@@H](NC(=O)OCc1ccccc1)P(=O)(Oc1ccc(C(C)(C)C)cc1)Oc1ccc(C(C)(C)C)cc1	< 5	< 5	–	–
Cc1ccc(C)c(OP(=O)(Oc2cc(C)ccc2C)[C@@H](CC(C)C)NC(=O)OCc2ccccc2)c1	–	–	< 5	–
COc1ccc(OP(=O)(Oc2ccc(OC)cc2)[C@H](NC(=O)OCc2ccccc2)C(C)C)cc1	–	< 5	–	–
CCCC[C@@H](NC(=O)OCc1ccccc1)P(=O)(Oc1ccc(C(C)(C)C)cc1)Oc1ccc(C(C)(C)C)cc1	–	< 5	–	–
C[C@@H](NC(=O)OCc1ccccc1)P(=O)(Oc1ccc(C(C)(C)C)cc1)Oc1ccc(C(C)(C)C)cc1	–	< 5	–	–
CSc1ccc(OP(=O)(Oc2ccc(SC)cc2)[C@H](NC(=O)OCc2ccccc2)C(C)C)cc1	< 5	–	–	–
CC(C)[C@@H](NC(=O)OCc1ccccc1)P(=O)(Oc1ccc(C(C)(C)CC(C)(C)C)cc1)Oc1ccc(C(C)(C)CC(C)(C)C)cc1	< 5	< 5	< 5	–
CCc1ccc(OP(=O)(Oc2ccc(CC)cc2)[C@@H](C)NC(=O)OCc2ccccc2)cc1	< 5	< 5	–	–
CCCC[C@@H](NC(=O)OCc1ccccc1)P(=O)(Oc1ccc(C(=O)OC)cc1)Oc1ccc(C(=O)OC)cc1	–	–	–	Ratio [4]: < 50 M⁻¹ s⁻¹
CCC(NC(=O)OCc1ccccc1)P(=O)(Oc1ccc(C(=O)OC)cc1)Oc1ccc(C(=O)OC)cc1 (centres undefined)	–	–	–	inhibition at 100 µg/mL (A549): 31%; Ratio [4]: 1070 M⁻¹ s⁻¹; IC50 (LoVo [5]): 73 µg/mL (≈ 135 µM); inhibition at 100 µg/mL (MCF7 [6]): 49%; inhibition at 100 µg/mL (LoVo [7]): 38%
Cc1ccc(C)c(OP(=O)(Oc2cc(C)ccc2C)[C@H](NC(=O)OCc2ccccc2)C(C)C)c1	< 5	< 5	< 5	–
CCC(NC(=O)OCc1ccccc1)P(=O)(Oc1ccc(C)cc1)Oc1ccc(C)cc1 (centres undefined)	< 5	–	< 5	–
CCc1ccc(OP(=O)(Oc2ccc(CC)cc2)[C@H](NC(=O)OCc2ccccc2)C(C)C)cc1	–	< 5	–	–
CCC[C@@H](NC(=O)OCc1ccccc1)P(=O)(Oc1cc(C)c(C)c(C)c1)Oc1cc(C)c(C)c(C)c1	< 5	< 5	< 5	–
CCc1ccc(OP(=O)(Oc2ccc(CC)cc2)C(CC)NC(=O)OCc2ccccc2)cc1 (centres undefined)	< 5	–	–	–
CC(C)C[C@@H](NC(=O)OCc1ccccc1)P(=O)(Oc1ccc(Cl)cc1)Oc1ccc(Cl)cc1	< 5	–	–	–
COC(=O)c1ccc(OP(=O)(Oc2ccc(C(=O)OC)cc2)[C@@H](CC(C)C)NC(=O)OCc2ccccc2)cc1	–	–	–	inhibition at 100 µg/mL (A549): 3%; Ratio [4]: < 50 M⁻¹ s⁻¹; inhibition at 100 µg/mL (MCF7 [6]): 8%; inhibition at 100 µg/mL (LoVo [8]): 22%; inhibition at 100 µg/mL (LoVo [7]): 6%
CSc1ccc(OP(=O)(Oc2ccc(SC)cc2)[C@@H](CC(C)C)NC(=O)OCc2ccccc2)cc1	< 5	–	–	–

SMILES	inhibition [1] [%]	inhibition [2] [%]	inhibition [3] [%]	further results
CC(C)[C@@H](NC(=O)OCc1ccccc1)P(=O)(Oc1ccccc1)Oc1ccccc1	< 5	< 5	< 5	–
CCC[C@@H](NC(=O)OCc1ccccc1)P(=O)(Oc1ccc(OC)cc1)Oc1ccc(OC)cc1	< 5	–	< 5	–
CCC[C@@H](NC(=O)OCc1ccccc1)P(=O)(Oc1cccc(C)c1C)Oc1cccc(C)c1C	< 5	–	< 5	–
COc1ccc(OP(=O)(Oc2ccc(OC)cc2)[C@@H](CC(C)C)NC(=O)OCc2ccccc2)cc1	–	–	< 5	–
CCC[C@@H](NC(=O)OCc1ccccc1)P(=O)(Oc1ccc(C(=O)OC)cc1)Oc1ccc(C(=O)OC)cc1	–	–	–	inhibition at 100 µg/mL (A549): 40%; Ratio [4]: < 50 M⁻¹ s⁻¹; IC50 (MCF7 [9]): 52 µg/mL (≈ 93.6 µM); IC50 (LoVo [5]): 47 µg/mL (≈ 84.6 µM); inhibition at 100 µg/mL (LoVo [7]): 47%
CCCC[C@@H](NC(=O)OCc1ccccc1)P(=O)(Oc1ccc(SC)cc1)Oc1ccc(SC)cc1	< 5	–	< 5	–
CC(C)c1ccc(OP(=O)(Oc2ccc(C(C)C)cc2)[C@H](NC(=O)OCc2ccccc2)C(C)C)cc1	< 5	< 5	< 5	–
CSc1ccc(OP(=O)(Oc2ccc(SC)cc2)[C@@H](C)NC(=O)OCc2ccccc2)cc1	< 5	< 5	–	–
Cc1ccccc1OP(=O)(Oc1ccccc1C)[C@@H](CC(C)C)NC(=O)OCc1ccccc1	< 5	–	–	–
CC(C)[C@@H](NC(=O)OCc1ccccc1)P(=O)(Oc1ccc(S(C)(=O)=O)cc1)Oc1ccc(S(C)(=O)=O)cc1	–	–	–	inhibition at 100 µg/mL (A549): 5%; Ratio [4]: 707 M⁻¹ s⁻¹; inhibition at 100 µg/mL (MCF7 [6]): 19%; inhibition at 100 µg/mL (LoVo [8]): 15%
CC(C)(C)C(=O)Oc1ccc(S(=O)(=O)Nc2ccccc2C(=O)NCC(=O)O)cc1 [SIVELESTAT]	–	–	–	inhibition at 100 µg/mL (MCF7 [6]): 61%; inhibition at 100 µg/mL (LoVo [8]): 20%; inhibition at 100 µg/mL (LoVo [7]): 15%
CCC[C@@H](NC(=O)OCc1ccccc1)P(=O)(Oc1cc(C)cc(C)c1C)Oc1cc(C)cc(C)c1C	< 5	–	< 5	–
CCC(NC(=O)OCc1ccccc1)P(=O)(Oc1ccc(C(C)C)cc1)Oc1ccc(C(C)C)cc1 (centres undefined)	–	< 5	–	–
CCCC[C@@H](NC(=O)OCc1ccccc1)P(=O)(Oc1ccccc1)Oc1ccccc1	< 5	< 5	–	–
CCC(NC(=O)OCc1ccccc1)P(=O)(Oc1ccc(C(C)(C)C)cc1)Oc1ccc(C(C)(C)C)cc1 (centres undefined)	< 5	–	< 5	–
CCC(NC(=O)OCc1ccccc1)P(=O)(Oc1ccc(Cl)cc1)Oc1ccc(Cl)cc1 (centres undefined)	–	–	–	Ratio [4]: < 50 M⁻¹ s⁻¹
CC(C)c1ccc(OP(=O)(Oc2ccc(C(C)C)cc2)[C@@H](C)NC(=O)OCc2ccccc2)cc1	< 5	< 5	–	–
CCC(NC(=O)OCc1ccccc1)P(=O)(Oc1ccccc1)Oc1ccccc1 (centres undefined)	< 5	–	–	–
COC(=O)c1ccc(OP(=O)(Oc2ccc(C(=O)OC)cc2)[C@@H](C)NC(=O)OCc2ccccc2)cc1	–	–	–	inhibition at 100 µg/mL (A549): 25%; Ratio [4]: 1530 M⁻¹ s⁻¹; IC50 (MCF7 [9]): 40 µg/mL (≈ 75.8 µM); IC50 (LoVo [5]): 47 µg/mL (≈ 89.1 µM); inhibition at 100 µg/mL (LoVo [7]): 46%
COC(=O)c1ccc(OP(=O)(Oc2ccc(C(=O)OC)cc2)[C@H](NC(=O)OCc2ccccc2)C(C)C)cc1	< 5	–	–	inhibition at 100 µg/mL (A549): 46%; Ratio [4]: < 50 M⁻¹ s⁻¹; IC50 (MCF7 [9]): 47 µg/mL (≈ 84.6 µM); IC50 (LoVo [5]): 32 µg/mL (≈ 57.6 µM); inhibition at 100 µg/mL (LoVo [7]): 54%
